# Reference: PubChem BioAssay
# Active and inactive are the calls of the source.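 The calls were made as follows, unless noted: active = viability loss from added drug above about 55%, and viability with drug at most 40%, in both replicates (limit read from the data, passing the limit was not always enough); inconclusive = both conditions met in only one replicate; inactive = neither replicate meets both conditions.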
# Experiments:
# [1] = Her2 expression decrease, cell viability multiplex – SKBR3 breast tumor cells, AlphaScreen, ATP viability, primary screen (AID 461;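 active = Her2 level under about 52% in both replicate screens, with viability over 70% of control, limit read from the data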;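 as to Her2 level: lower value means less Her2 protein in the cells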;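 as to viability: percent of carrier control wells set as 100% viability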); conditions: SKBR3 Her2 protein level, 18-24 h, measured here: SKBR3 viability, ATP luminescence, at 10 µM
# [2] = molecular target: Receptor tyrosine-protein kinase erbB-2 (Homo sapiens) (UniProt P04626); assay: as above; conditions: 18-24 h, at 10 µM, stronger effect = lower value
# Chain of Receptor tyrosine-protein kinase erbB-2 (Homo sapiens) (P04626 whole entry, looked up): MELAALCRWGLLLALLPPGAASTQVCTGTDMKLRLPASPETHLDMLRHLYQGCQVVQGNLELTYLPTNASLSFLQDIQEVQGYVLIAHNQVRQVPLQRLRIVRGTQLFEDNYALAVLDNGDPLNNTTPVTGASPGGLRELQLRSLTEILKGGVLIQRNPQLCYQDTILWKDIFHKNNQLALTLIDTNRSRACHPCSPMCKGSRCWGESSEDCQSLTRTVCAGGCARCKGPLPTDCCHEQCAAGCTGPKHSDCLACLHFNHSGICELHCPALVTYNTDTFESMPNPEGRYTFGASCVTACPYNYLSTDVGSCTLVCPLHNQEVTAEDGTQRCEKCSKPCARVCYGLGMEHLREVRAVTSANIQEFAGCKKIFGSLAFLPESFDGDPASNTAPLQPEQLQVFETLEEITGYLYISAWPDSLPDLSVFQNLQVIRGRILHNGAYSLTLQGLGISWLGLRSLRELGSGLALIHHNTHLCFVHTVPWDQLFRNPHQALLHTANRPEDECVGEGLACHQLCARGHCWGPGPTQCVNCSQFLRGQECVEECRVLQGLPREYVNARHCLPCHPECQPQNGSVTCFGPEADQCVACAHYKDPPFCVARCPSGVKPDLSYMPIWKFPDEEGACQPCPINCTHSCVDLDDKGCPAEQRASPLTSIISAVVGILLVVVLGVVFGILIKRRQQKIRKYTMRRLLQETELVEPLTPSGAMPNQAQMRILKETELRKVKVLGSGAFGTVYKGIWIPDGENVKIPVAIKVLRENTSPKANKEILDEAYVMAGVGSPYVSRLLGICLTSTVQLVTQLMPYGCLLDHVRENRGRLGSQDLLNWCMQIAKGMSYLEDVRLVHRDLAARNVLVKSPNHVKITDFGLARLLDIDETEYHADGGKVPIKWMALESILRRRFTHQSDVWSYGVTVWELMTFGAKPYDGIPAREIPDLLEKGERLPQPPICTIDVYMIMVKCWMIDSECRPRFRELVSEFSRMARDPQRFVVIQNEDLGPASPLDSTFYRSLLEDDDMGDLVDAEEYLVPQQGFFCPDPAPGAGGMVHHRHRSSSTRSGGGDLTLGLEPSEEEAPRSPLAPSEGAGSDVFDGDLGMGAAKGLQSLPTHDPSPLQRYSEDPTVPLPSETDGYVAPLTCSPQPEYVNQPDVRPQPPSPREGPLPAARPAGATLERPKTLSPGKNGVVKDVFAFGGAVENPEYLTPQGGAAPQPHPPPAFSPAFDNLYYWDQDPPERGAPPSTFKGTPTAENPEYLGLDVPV
# [3] = reduced viability of SK-BR-3 breast cancer cells – cell-based, 24 h, human, pilot screen (AID 572;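 active = viability at or below 10% of carrier control in both of two separate runs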;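 also: compound exposure lasted between 18 and 24 h rather than exactly 24 h; 100% = carrier-treated control wells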); conditions: SK-BR-3 viability, CellTiter-Glo luminescence, at 10 µM, stronger effect = lower value
# [4] = HUVEC growth inhibition – cell-based, human, primary screen (AID 575;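 active = viability at or below 30% in both replicate assays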;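 also: 100% = median of untreated cell wells with 0.1% DMSO on each plate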); conditions: HUVEC proliferation, CellTiter-Glo luminescence, 72 h; at 10 µM; stronger effect = lower value
# Outline: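 Test system: primary human umbilical vein endothelial cells. Quantity: 1250 cells/well. Compound: single 10 µM dose, 0.1% DMSO, from 5x medium stock. Timing: 72 h treatment at 37 °C. Detection: ATP-based CellTiter-Glo luminescent read. Benchmarks: vehicle and MePR control wells. Format: 384-well plates coated with collagen.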
# [5] = H69AR cell proliferation blockers – human, duplicate replicates, primary screen (AID 580;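 active = viability at or under a set limit in both replicates, limit being median viability minus 3 SD, cut at about 48% in these data, passing the limit was not always enough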;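 also: 100% = mean luminescence of untreated wells and 0% = no signal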); conditions: H69AR lung tumor cells viability, ATP luminescence, 72 h; at 10 µM; stronger effect = lower value
# [6] = MRP1 drug-resistance reversers in H69AR cells – cell-based, doxorubicin co-treatment, pilot screen (AID 601); conditions: CellTiter-Glo, 72 h, at 10 µM; for differential viability (reversal): stronger effect = higher value
# [7] = yeast transport mutant growth inhibition pilot in 384-well plates, post-Golgi transport modulator project (AID 636; in the data active = inhibition above about 31%); conditions: absorbance 615 nm, about 18 h, stronger effect = higher value
# [8] = growth suppression of yeast trafficking mutant, preliminary HTS, modulators of trafficking downstream of Golgi apparatus project, 1536-format plate, OD 615 nm (AID 637; in the data active = inhibition above about 30%); conditions: yeast transport mutant growth, absorbance 615 nm, 18 h; stronger effect = higher value
# [9] = H69AR cells + 2 uM doxorubicin, measured here: viability with 2 uM doxorubicin, stronger effect = lower value
# [10] = H69AR cells, compound alone cytotoxicity
Compound,viability [1] [%],Her2 level [2],viability [3],viability [4],viability [5],differential viability (reversal) ([6]; H69AR cells + 2 uM doxorubicin),"viability [6, 9] [%]","viability [6, 10] [%]",inhibition [7],inhibition [8]
Clc1ccccc1OCCCCn1ccnc1,95,114% (inactive),95% (inactive),95.9% (inactive),83.7% (inactive),11.4% (inactive),72.3,83.7,2.34% (inactive),-4.33% (inactive)
OC(CN1CCCCC1)Cn1c(C(F)(F)F)nc2ccccc21 (stereo not given),85.5,103% (inactive),85.5% (inactive),105% (inactive),83.4% (inactive),-3.04% (inactive),86.4,83.4,0% (inactive),3.5% (inactive)
CCC(C(=O)Nc1ccccc1C(=O)N1CCCC1)N1C(=O)c2ccccc2C1=O (stereo not given),96.5,88% (inactive),96.5% (inactive),78.3% (inactive),102% (inactive),5.91% (inactive),95.8,102,-3.29% (inactive),-4.83% (inactive)
N/C(Cn1nnc(-c2ccccc2)n1)=N\O,97,87.5% (inactive),97% (inactive),112% (inactive),107% (inactive),11% (inactive),96.3,107,-2.5% (inactive),-5.08% (inactive)
COCCNC(=O)CCCCCN1C(=O)CCC1=O,108,79.5% (inactive),108% (inactive),105% (inactive),94.8% (inactive),10.4% (inactive),84.4,94.8,-8.65% (inactive),4.76% (inactive)
O=C(CCCN1C(=O)c2ccccc2C1=O)N1CCC(c2ccccc2)C1 (stereo not given),110,108% (inactive),110% (inactive),114% (inactive),96.4% (inactive),-1.44% (inactive),97.8,96.4,-5% (inactive),0.33% (inactive)
CC1Cc2ccccc2N1C(=O)COC(=O)Cn1nnc(-c2ccccc2)n1 (stereo not given),110,92.5% (inactive),110% (inactive),88.5% (inactive),81% (inactive),7.38% (inactive),73.6,81,-5.27% (inactive),3.65% (inactive)
Cc1cc2ccccc2n1CCNC(=O)c1ccc(S(=O)(=O)N2CCOCC2)cc1,95.5,90% (inactive),95.5% (inactive),85% (inactive),93% (inactive),-4.87% (inactive),97.8,93,-7.57% (inactive),1.75% (inactive)
CCOC(=O)Cn1c(CN2CCOCC2)nc2c1c(=O)[nH]c(=O)n2C,95,109% (inactive),95% (inactive),97.5% (inactive),99.7% (inactive),0.165% (inactive),99.5,99.7,-3.72% (inactive),-0.67% (inactive)
Nc1nonc1-n1nnc(C(=O)c2ccccc2)c1-c1ccccc1,96.5,100% (inactive),96.5% (inactive),63.6% (inactive),99.4% (inactive),7.96% (inactive),91.4,99.4,-6.58% (inactive),6.03% (inactive)
O=C(Nc1cccc(F)c1)N1CC=C(n2c(=O)[nH]c3ccccc32)CC1,111,86.5% (inactive),111% (inactive),93.4% (inactive),81.9% (inactive),5.16% (inactive),76.7,81.9,-4.21% (inactive),0.91% (inactive)
COc1ccc(CNC(=O)Cn2nc(C(F)(F)F)c3c2CCC3)cc1,89.5,91.5% (inactive),89.5% (inactive),103% (inactive),99.5% (inactive),11.9% (inactive),87.6,99.5,-6.13% (inactive),5.74% (inactive)
CCCC(=O)Nc1ccccc1NC(=O)CN(C)S(=O)(=O)c1ccc(C)cc1,97,114% (inactive),97% (inactive),103% (inactive),98.9% (inactive),9.23% (inactive),89.6,98.9,-4.8% (inactive),-4.84% (inactive)
NC(=O)c1oc2ccc(Cl)cc2c1NC(=O)CN1CCOCC1,93.5,81% (inactive),93.5% (inactive),85.3% (inactive),98.5% (inactive),10.1% (inactive),88.4,98.5,-5.26% (inactive),-2.36% (inactive)
N#C[C@@H]1[C@@H]2C(=O)N(c3ccc4c(c3)OCCO4)C(=O)[C@@H]2C2c3ccccc3C=CN21 (stereo not given in full),84.5,72% (inactive),84.5% (inactive),95.8% (inactive),92.8% (inactive),-0.82% (inactive),93.6,92.8,-0.53% (inactive),-5.48% (inactive)
CC(=O)C1=C(C)OC(N)=C(C#N)C1c1ccncc1 (stereo not given),133,80.5% (inactive),133% (inactive),115% (inactive),93.2% (inactive),8.39% (inactive),84.8,93.2,-5.6% (inactive),5.41% (inactive)
Clc1ccc(-c2nnc3sc(-c4ccc(Br)o4)nn23)cc1,128,94.5% (inactive),128% (inactive),86% (inactive),104% (inactive),10.5% (inactive),93.5,104,-5.07% (inactive),5.87% (inactive)
COc1ccc(C2C=C(c3ccccc3)Nc3ncnn32)cc1 (stereo not given),92.5,94.5% (inactive),92.5% (inactive),110% (inactive),101% (inactive),1.29% (inactive),100,101,-3.65% (inactive),3.65% (inactive)
Cc1ccc(-c2cn3cccnc3n2)cc1NC(=O)c1ccc(Br)o1,95.5,86.5% (inactive),95.5% (inactive),97.6% (inactive),88.5% (inactive),8.45% (inactive),80,88.5,-0.39% (inactive),-7.46% (inactive)
Cc1cc(C)nc(NS(=O)(=O)c2ccc(NC(=O)Cn3c(=O)oc4ccccc43)cc2)n1,89.5,101% (inactive),89.5% (inactive),89% (inactive),86.7% (inactive),2.6% (inactive),84.2,86.7,-0.9% (inactive),2% (inactive)
CCOc1cc2[nH]c(=S)n(CC3CCCO3)c(=O)c2cc1OCC (stereo not given),105,103% (inactive),105% (inactive),88.3% (inactive),87.8% (inactive),7.12% (inactive),80.7,87.8,-4.46% (inactive),-3.77% (inactive)
COc1ccccc1CCNC(=O)C1CCCO1 (stereo not given),108,97% (inactive),108% (inactive),92.1% (inactive),98.9% (inactive),7.17% (inactive),91.7,98.9,-6.18% (inactive),-11.3% (inactive)
COc1cc(Cn2c(-c3nonc3N)nc3ccccc32)ccc1C,104,71.5% (inactive),104% (inactive),38.9% (inactive),17.8% (active),-29.2% (inactive),47.1,17.8,-3.92% (inactive),1.59% (inactive)
Cc1cc(NC(=O)C23CCC(C)(C(=O)O2)C3(C)C)no1 (stereo not given),108,93% (inactive),108% (inactive),96.7% (inactive),97.5% (inactive),8.27% (inactive),89.2,97.5,-0.78% (inactive),0.63% (inactive)
Cn1c(=O)[nH]c(=O)c2c1nc(NCCCn1ccnc1)n2Cc1ccccc1,89,108% (inactive),89% (inactive),97.9% (inactive),95.8% (inactive),4.16% (inactive),91.7,95.8,-1.47% (inactive),-3.44% (inactive)
Fc1cccc(-c2cc3nc4c(c(N5CCN(c6cnccn6)CC5)n3n2)CCCC4)c1,104,78% (inactive),104% (inactive),86.9% (inactive),89.2% (inactive),5.59% (inactive),83.6,89.2,-5.58% (inactive),0.16% (inactive)
CCCCCC(=O)N1CC2(C)CN(C(=O)CCCCC)CC(C)(C1)C2=O,87,93% (inactive),87% (inactive),96.9% (inactive),87.5% (inactive),4.14% (inactive),83.4,87.5,0.9% (inactive),6.67% (inactive)
COc1ccc(-c2cn3cc(C)ccc3n2)cc1OC,108,88% (inactive),108% (inactive),91.5% (inactive),63.7% (inactive),0.63% (inactive),63.1,63.7,-5.26% (inactive),-1.64% (inactive)
COCCn1c(CN(Cc2ccccc2)Cc2ccccc2)nc2c1c(=O)n(C)c(=O)n2C,81,96% (inactive),81% (inactive),81.2% (inactive),81.2% (inactive),-11.8% (inactive),93,81.2,-1.87% (inactive),1.5% (inactive)
